Assay results pooled from the literature.
Target: Cholinesterase (BCHE, Homo sapiens, UniProt P06276)
Effect on: enzyme activity
Mode: inhibitor

SMILES	technique	sample	IC50
Cc1cc(O)nc(O)n1	Ellman		0.368 µM
C#CCN(C)c1nc(NCCCC2CCN(Cc3ccccc3)CC2)c(C#N)cc1C#N	Ellman		1.68 µM
C=CCn1c2cc(OC(=O)CCCCN3CCN(Cc4ccc(F)cc4)CC3)ccc2c2ccnc(C)c21	Ellman		0.584 µM
CC(=O)n1ccc(=O)[nH]c1=O	Ellman		0.27 µM
C[N+](C)(C)CCCCCCCCCC[N+](C)(C)C			17.4 µM
Cn1ccc(=O)n(C)c1=O	Ellman		0.544 µM
CC(C)(C)c1ccccc1OP(=O)(Oc1ccccc1C(C)(C)C)Oc1ccccc1C(C)(C)C		liver microsomes	> 20 mg/L
Cc1ccc(S(=O)(=O)n2cc(Br)c(=O)[nH]c2=O)cc1	Ellman		0.137 µM
CC(C)(C)c1cccc(OP(=O)(Oc2cccc(C(C)(C)C)c2)Oc2cccc(C(C)(C)C)c2)c1		liver microsomes	> 20 mg/L
C=CCn1c2cc(OC(=O)CCCCCN3CCN(Cc4ccccc4)CC3)ccc2c2ccnc(C)c21	Ellman		0.464 µM
CC(C)(C)c1ccc(OP(=O)(Oc2ccc(C(C)(C)C)cc2)Oc2ccc(C(C)(C)C)cc2)cc1		liver microsomes	> 20 mg/L
C=CCn1c2cc(OC(=O)CCCCN3CCN(Cc4ccc(C)cc4)CC3)ccc2c2ccnc(C)c21	Ellman		0.581 µM
